Entries after “also recorded” stand apart in the source; their conditions may differ. Where no end group is shown, it is not given here.
How the values were obtained:
[1] = tested on: methylated H3K9 and H3K27 peptides; assay: Peptide microarray, chromodomain binding profile; set-up: species or system human
Method in brief: (§1)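 Array of 467 unmodified and modified peptides (desalted, mass-spectrometry checked) printed in triplicate spots on glass slides and probed with chromodomain proteins. Signal intensities converted to z scores per chromodomain using all its intensities: z = (x − mean)/SD. Hierarchical clustering grouped chromodomains into three categories and peptides into six clusters by binding preference.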

H3K9me3 = settings: read-out: Kd H3K9me3; reported Kd of CBX chromodomains; cited from earlier work
SUV91 chromodomain = assay: Peptide microarray binding, SUV91; set-up: species or system human
Method in brief: as §1

Substance | binding profile toward methylated H3K9 / H3K27 peptides (in words) [1] | Kd (H3K9me3) | binding to SUV91 chromodomain (in words) (SUV91 chromodomain)
CBX2: CBX2 chromodomain, GST fusion, cloned sequence 9-66 (EQVFAAECILSKRLRKGKLEYLVKWRGWSSKHNSWEPEENILDPRLLLAFQKKEHEKE; also: GST fusion, end not given here; UniProt Q14781 9-66, looked up, fragment) | binding to both methylated H3K9 and H3K27 was confirmed; also recorded: higher H3K27 signal intensity compared with those of H3K9 | – | –
CBX4: CBX4 chromodomain, GST fusion, cloned sequence 8-65 (EHVFAVESIEKKRIRKGRVEYLVKWRGWSPKYNTWEPEENILDPRLLIAFQNRERQEQ; also: GST fusion, end not given here; UniProt O00257 8-65, looked up, fragment) | binding to both methylated H3K9 and H3K27 was confirmed | – | –
CBX6: CBX6 chromodomain, GST fusion, cloned sequence 8-65 (ERVFAAESIIKRRIRKGRIEYLVKWKGWAIKYSTWEPEENILDSRLIAAFEQKERERE; also: GST fusion, end not given here; UniProt O95503 8-65, looked up, fragment) | binding to both methylated H3K9 and H3K27 was confirmed; also recorded: showed signals with di- and trimethylated peptides at both sites | – | –
CBX8: CBX8 chromodomain, GST fusion, cloned sequence 8-61 (ERVFAAEALLKRRIRKGRMEYLVKWKGWSQKYSTWEPEENILDARLLAAFEERE; also: GST fusion, end not given here; UniProt Q9HC52 8-61, looked up, fragment) | binding to both methylated H3K9 and H3K27 was confirmed; also recorded: showed signals with di- and trimethylated peptides at both sites | – | –
WT CBX1: WT CBX1 chromodomain, GST fusion, cloned sequence 20-73 | bound predominantly to all three methylated H3K9 peptides | 5 µM | –
[Ahx]AATASCLIC[K_Me3]YAA [methylated SIRT1 sequence] | – | – | showed binding
